Results from ChEMBL document CHEMBL3407394, “Synthesis and in vitro anticancer activity evaluation of novel bioreversible phosphate inositol derivatives” (Eur J Med Chem, 2015).

Assays:
A549 [1] = test: Cytotoxicity against human A549 cells assessed as growth inhibition at 10 ug/ml after 72 hrs by MTT assay; assay type: functional; settings: A549, 72 h, read-out: GI
Outline: (§1)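 Single-concentration screen in A549, HeLa or MDA-MB-231 cells cultured in DMEM, 10% FBS, 1% penicillin/streptomycin. About 1000 cells/well were preincubated 12 h, and compound diluted in DMEM to the final well concentration (0.5% DMSO) for 72 h at 37 °C, 5% CO2. Readout was MTT 4 h, DMSO-solubilized formazan, OD570, with inhibition relative to DMSO vehicle. Cisplatin in 1% NaCl (pH 7) served as positive control.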

HeLa [2] = test: Cytotoxicity against human HeLa cells assessed as growth inhibition at 10 ug/ml after 72 hrs by MTT assay; assay type: functional; settings: read-out: GI; outline: as §1
MDA-MB-231 [3] = test: Cytotoxicity against human MDA-MB-231 cells assessed as growth inhibition at 10 ug/ml after 72 hrs by MTT assay; assay type: functional; settings: MDA-MB-231, 72 h, read-out: GI; outline: as §1
[4] = Cytotoxicity against human MCF10A cells assessed as growth inhibition at 10 ug/ml after 72 hrs by MTT assay; assay type: cell-based, MCF-10A; settings: read-out: GI
Outline: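 MCF10A cells in DMEM/F12 plus 5% horse serum, about 1000 per well, were incubated 12 h, then treated at one final well concentration diluted in DMEM (0.5% DMSO) for 72 h, 37 °C, 5% CO2. Viability was by MTT: 4 h in fresh medium, formazan dissolved in DMSO, absorbance at 570 nm, normalized to vehicle controls. Cisplatin in 1% NaCl, pH 7, was the positive control.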

A549 [5] = test: Cytotoxicity against human A549 cells assessed as growth inhibition after 72 hrs by MTT assay; assay type: functional, cell-based; settings: A549, 72 h
Outline: (§2)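 A549, HeLa and MDA-MB-231 cells were grown in DMEM with 10% FBS and 1% penicillin/streptomycin. About 1000 cells/well were seeded and left 12 h, then exposed to a dilution series in DMSO (final 0.5% DMSO) for 72 h at 37 °C, 5% CO2. MTT in fresh medium was added for 4 h, formazan dissolved in DMSO, and OD570 read. Viability was normalized to vehicle, and IC50 taken by linear regression of concentration-response curves.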

HeLa [6] = test: Cytotoxicity against human HeLa cells assessed as growth inhibition after 72 hrs by MTT assay; assay type: functional, cell-based; outline: as §2
MDA-MB-231 [7] = test: Cytotoxicity against human MDA-MB-231 cells assessed as growth inhibition after 72 hrs by MTT assay; assay type: functional, cell-based; settings: MDA-MB-231, 72 h; outline: as §2
[8] = Cytotoxicity against human MCF10A cells assessed as growth inhibition after 72 hrs by MTT assay; assay type: cell-based; settings: MCF-10A
Outline: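 MCF10A non-cancerous cells were maintained in DMEM/F12 with 5% horse serum. About 1000 cells/well were seeded and attached for 12 h, then dosed over a dilution series (DMSO vehicle, final 0.5%) for 72 h at 37 °C, 5% CO2. MTT in fresh medium ran 4 h, formazan was dissolved in DMSO and OD570 measured. Viability was relative to vehicle-treated cells, and IC50 came from linear regression of concentration-response curves.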

Row | SMILES | inhibition of growth at 10 µg/mL (A549 [1]) | inhibition of growth at 10 µg/mL (HeLa [2]) | inhibition of growth at 10 µg/mL (MDA-MB-231 [3]) | inhibition at 72 h, 10 ug/ml [4] | IC50 (A549 [5]) | IC50 (HeLa [6]) | IC50 (MDA-MB-231 [7]) | IC50 [8]
1 | CC(=O)Oc1ccc(COP(=O)(OCc2ccc(OC(C)=O)cc2)OC2C(OCc3ccccc3)C3OC(C)OC(C3OCc3ccccc3)C2OCc2ccccc2)cc1 (stereo not drawn) | 96.6% | 100% | 9.5% | 98.1% | 11.4 µM | 2.79 µM | 2.85 µM | 8.19 µM
2 | C#CCO[C@@H]1[C@@H](OCc2ccccc2)[C@H](OP(=O)(OCc2ccc(OC(C)=O)cc2)OCc2ccc(OC(C)=O)cc2)[C@H](OP(=O)(OCc2ccc(OC(C)=O)cc2)OCc2ccc(OC(C)=O)cc2)[C@H](OP(=O)(OCc2ccc(OC(C)=O)cc2)OCc2ccc(OC(C)=O)cc2)[C@H]1OCc1ccccc1 | 2.5% | 100% | 88.1% | 15.4% | > 30 µM | 19 µM | > 30 µM | > 30 µM
3 | C#CCO[C@@H]1[C@@H](OCc2ccccc2)[C@H](OP(=O)(OCc2ccc(OC(C)=O)cc2)OCc2ccc(OC(C)=O)cc2)[C@H](OCc2ccccc2)[C@H](OP(=O)(OCc2ccc(OC(C)=O)cc2)OCc2ccc(OC(C)=O)cc2)[C@H]1OCc1ccccc1 | 9.9% | 100% | 8.7% | 38.6% |  |  |  | 
4 | CC(=O)Oc1ccc(COP(=O)(OCc2ccc(OC(C)=O)cc2)O[C@@H]2[C@@H](OCc3ccccc3)[C@@H](OCc3ccccc3)[C@@H](OP(=O)(OCc3ccc(OC(C)=O)cc3)OCc3ccc(OC(C)=O)cc3)[C@H](OP(=O)(OCc3ccc(OC(C)=O)cc3)OCc3ccc(OC(C)=O)cc3)[C@H]2OCc2ccccc2)cc1 | 7.8% | 80% | 21.3% | 9.2% |  |  |  | 
5 | CC(=O)Oc1ccc(COP(=O)(OCc2ccc(OC(C)=O)cc2)OC2C3OCOC2C(OP(=O)(OCc2ccc(OC(C)=O)cc2)OCc2ccc(OC(C)=O)cc2)C(OP(=O)(OCc2ccc(OC(C)=O)cc2)OCc2ccc(OC(C)=O)cc2)C3OCc2ccccc2)cc1 (stereo not drawn) | 94% | 94.3% | 94.4% | 2.5% | 4.27 µM | 1.08 µM | 1.68 µM | > 20 µM
6 | CC(=O)Oc1ccc(COP(=O)(OCc2ccc(OC(C)=O)cc2)O[C@@H]2[C@@H](OCc3ccccc3)[C@H](OP(=O)(OCc3ccc(OC(C)=O)cc3)OCc3ccc(OC(C)=O)cc3)[C@H](OCc3ccccc3)[C@H](OCc3ccccc3)[C@H]2OCc2ccccc2)cc1 | 27.1% | 27.2% | 88.4% | 10.5% | 26.7 µM | 12.2 µM | 28.6 µM | > 40 µM
7 | CC(=O)Oc1ccc(COP(=O)(OCc2ccc(OC(C)=O)cc2)O[C@@H]2[C@H](OCc3ccccc3)[C@H](OCc3ccccc3)[C@@H](OP(=O)(OCc3ccc(OC(C)=O)cc3)OCc3ccc(OC(C)=O)cc3)[C@H](OP(=O)(OCc3ccc(OC(C)=O)cc3)OCc3ccc(OC(C)=O)cc3)[C@H]2OCc2ccccc2)cc1 | 6.4% | 84.5% | 11% | 37.4% |  |  |  | 
8 | CC(=O)Oc1ccc(COP(=O)(OCc2ccc(OC(C)=O)cc2)OC2C3OC4OC2C(OP(=O)(OCc2ccc(OC(C)=O)cc2)OCc2ccc(OC(C)=O)cc2)C(O4)C3OP(=O)(OCc2ccc(OC(C)=O)cc2)OCc2ccc(OC(C)=O)cc2)cc1 (stereo not drawn) | 85.8% | 94.2% | 92.4% | -2.9% | 7.09 µM | 1.41 µM | 1.89 µM | > 20 µM
9 | CC(=O)Oc1ccc(COP(=O)(OCc2ccc(OC(C)=O)cc2)O[C@@H]2[C@@H](OP(=O)(OCc3ccc(OC(C)=O)cc3)OCc3ccc(OC(C)=O)cc3)[C@H](OCc3ccccc3)[C@@H](OCc3ccccc3)[C@H](OCc3ccccc3)[C@@H]2OP(=O)(OCc2ccc(OC(C)=O)cc2)OCc2ccc(OC(C)=O)cc2)cc1 | 34.9% | 68.5% | 52.8% | 55.3% | 3.17 µM | > 20 µM | 3.28 µM | > 20 µM
10 | CC(=O)Oc1ccc(COP(=O)(OCc2ccc(OC(C)=O)cc2)OC2C3OCOC2C(OCc2ccccc2)C(OP(=O)(OCc2ccc(OC(C)=O)cc2)OCc2ccc(OC(C)=O)cc2)C3OCc2ccccc2)cc1 (stereo not drawn) | 43.7% | 100% | 99.4% | 48% | 5.55 µM | 0.95 µM | 2.37 µM | 23.2 µM
11 | CC(=O)Oc1ccc(COP(=O)(OCc2ccc(OC(C)=O)cc2)O[C@@H]2[C@@H](OCc3ccccc3)[C@H](OCc3ccccc3)[C@@H](OP(=O)(OCc3ccc(OC(C)=O)cc3)OCc3ccc(OC(C)=O)cc3)[C@@H](OP(=O)(OCc3ccc(OC(C)=O)cc3)OCc3ccc(OC(C)=O)cc3)[C@H]2OCc2ccccc2)cc1 | 9.1% | -1.2% | -11% | 5.1% |  |  |  | 
12 | CC(=O)Oc1ccc(COP(=O)(OCc2ccc(OC(C)=O)cc2)O[C@H]2[C@H](OCc3ccccc3)[C@@H](OP(=O)(OCc3ccc(OC(C)=O)cc3)OCc3ccc(OC(C)=O)cc3)[C@H](OCc3ccccc3)[C@@H](OP(=O)(OCc3ccc(OC(C)=O)cc3)OCc3ccc(OC(C)=O)cc3)[C@H]2OCc2ccccc2)cc1 | 12.8% | 69.3% | -22.3% | 34.9% |  |  |  | 
13 | CC(=O)Oc1ccc(COP(=O)(OCc2ccc(OC(C)=O)cc2)O[C@H]2[C@H](OCc3ccccc3)[C@@H](OCc3ccccc3)[C@@H](OP(=O)(OCc3ccc(OC(C)=O)cc3)OCc3ccc(OC(C)=O)cc3)[C@@H](OP(=O)(OCc3ccc(OC(C)=O)cc3)OCc3ccc(OC(C)=O)cc3)[C@@H]2OCc2ccccc2)cc1 | -1.2% | -6.2% | -2.1% | 15.6% |  |  |  | 
14 | CC(=O)Oc1ccc(COP(=O)(OCc2ccc(OC(C)=O)cc2)O[C@H]2[C@H](OP(=O)(OCc3ccc(OC(C)=O)cc3)OCc3ccc(OC(C)=O)cc3)[C@@H](OCc3ccccc3)[C@H](OCc3ccccc3)[C@H](OCc3ccccc3)[C@@H]2OP(=O)(OCc2ccc(OC(C)=O)cc2)OCc2ccc(OC(C)=O)cc2)cc1 | 4.7% | 49.5% | 19.2% | 45.1% |  |  |  | 
15 | CC(=O)Oc1ccc(COP(=O)(OCc2ccc(OC(C)=O)cc2)O[C@@H]2[C@@H](OCc3ccccc3)[C@H](OCc3ccccc3)[C@@H](OCc3ccccc3)[C@H](OCc3ccccc3)[C@@H]2OP(=O)(OCc2ccc(OC(C)=O)cc2)OCc2ccc(OC(C)=O)cc2)cc1 | 14.9% | 15.8% | -17.2% | 42.3% |  |  |  | 
